These results are taken from ChEMBL document CHEMBL4513216, “Probing the Open Global Health Chemical Diversity Library for Multistage-Active Starting Points for Next-Generation Antimalarials” (ACS Infect Dis, 2020).

The series is described as follows: Toxicity liver stage against HepG2, at 10uM. Type of series: cell-based. The following applies: human, HepG2-A16-CD81EGFP cells; read-out: INHIBITION
Set-up: test concentration 10 uM, cell line HepG2-A16-CD81EGFP. In outline: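 Uninfected HepG2-A16-CD81EGFP cells, 3 × 10^3 per well, 1536-well, plated on prespotted compound at 10 μM final, parasite-free screening media added to match infected plates; puromycin 10 μM positive, DMSO 0.5% negative; run in parallel with 48 h PbLuc assay at 37 °C, 5% CO2; viability by CellTiter-Glo luminescence, normalized to controls.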
Turning to `Cc1ccc(S(=O)(=O)n2ccn(C(=O)COc3ccccc3)c2=O)cc1`, the cytotoxicity at 10 µM was found to be 5.34%.
As for `CN(C)C(=O)CN1C[C@H]2CCN(C(=O)c3ccccc3)CC[C@H]2S1(=O)=O`, the cytotoxicity at 10 µM was found to be 9.1%.
In the case of `CC(=O)NCC(=O)NC1CCc2c(ccc(=O)n2CC2CC2)C1` (configuration not stated), the cytotoxicity at 10 µM amounted to 7.89%.
Then `O=C(c1cocn1)N1CCC2(CC1)CC(OCC1CC1)CO2` (configuration not stated), with 10%; and `O=C(NCc1ccccn1)[C@@H]1COC[C@H]2CNC[C@H]21`, with 11.2%; and `Cc1cccc(CNC(=O)c2cccnc2N)c1`, with 11%.
With `CCCn1c(N2CCCC2)nc2c(C)nn(C)c2c1=O`, the cytotoxicity at 10 µM was 2.33%.
In the case of `CNC(=O)c1nn(C)cc1NC(=O)C(C)n1ncc(Cl)c1C` (configuration not stated), the cytotoxicity at 10 µM came out at 8.77%.
With `COc1cc(CN2CCC3(CC(Nc4ccncn4)C3)C2)cc(OC)c1` (configuration not stated), the cytotoxicity at 10 µM was -9.27%.
Take `Cc1cccc(C2CCCN(C(=O)c3ccncc3)C2)n1` (configuration not stated): the cytotoxicity at 10 µM was determined as 2.97%.
Then `COCC(=O)N1CCCC1c1csc(Nc2cnccn2)n1` (configuration not stated), with -8.11%.
With `Cc1cnc(CC2COCCN(Cc3nccn3C)C2)cn1` (configuration not stated) the figure was -2.25%; with `O=C(C1CCCCC1)N1CCC(c2n[nH]c3nccnc23)CC1`, 4.05%; with `Cc1noc(C)c1C(=O)N1CCC2(CC(N(C)c3ccncn3)C2)C1` (configuration not stated), -5.94%.
With `Cc1ncncc1C(=O)N1CCCC(Cc2nccs2)C1` (configuration not stated), the cytotoxicity at 10 µM was -9.13%.
Regarding `c1cncc(C2=NOC3(CCN(Cc4c[nH]c5ccccc45)CC3)C2)c1`, the cytotoxicity at 10 µM amounted to 9.49%.
Then `COc1ccccc1-c1cc(C(=O)N2CCCC2)c2cnn(C)c2n1`, with 9.4%; and `CN(CC1CCOC1)c1ccc(Br)cn1` (configuration not stated), with 8.35%.
`CC(C)C(C)NC(=O)Nc1cccn(C)c1=O` (configuration not stated): the cytotoxicity at 10 µM is -7.48%.
Turning to `Cc1nccn1-c1ccc(CNS(=O)(=O)N2CCCCC2C)cn1` (configuration not stated), the cytotoxicity at 10 µM was -11%.
On to `CC(C)(C)CN(CCO)C(=O)Nc1cccc(N2CCNC2=O)c1`, for which the cytotoxicity at 10 µM was -17.2%.
Then `COC(=O)CN(C(=O)c1ccoc1)c1cccc(F)c1`, with 5.42%; and `Cc1cc(C(=O)NC2CCN(c3ncccc3C#N)CC2)on1`, with 0.0456%; and `CS(=O)(=O)NC(=O)c1cnc2c(cnn2C2CCCC2)c1`, with 8.18%.
`O=C(CN1CCN(c2ccccc2F)CC1)Nc1ccc(Cl)cn1`: the cytotoxicity at 10 µM came to 4.04%.
For `Cn1ccnc1COc1ccc(NC(=O)CCC2CCCO2)cc1` (configuration not stated), the cytotoxicity at 10 µM was found to be 4.34%.
For the compound `Cc1nc(CCNC(=O)C2CC(=O)N(C(C)C)C2)cs1` (configuration not stated), the cytotoxicity at 10 µM was 14.9%.
Then `CN(C)CCNC(=O)Nc1cccc(C[S+]([O-])Cc2ccccc2)c1` (configuration not stated), with 6.59%; and `CCN(C(=O)CN(Cc1cccc(O)c1)C1CCC(O)CC1)C1CC1` (configuration not stated), with 1.31%.
With `Cc1occc1CN(C)C(=O)Nc1ccc(=O)n(C)c1` the figure was -53.5%; with `CCc1cc(CNCc2ccccc2N(C)C2CCN(C)CC2)on1`, -11.7%.
With `Cc1cc(NCc2cccc(C#N)c2)ccc1Br` the figure was 7.99%; with `CCC1CN(C(=O)c2cnc(-c3cnn(C)c3)s2)CCO1` (configuration not stated), 8.79%; with `O=C(Cc1ccc(S(=O)(=O)C(F)F)cc1)N1CCC1`, -17%.
As to `COc1ccccc1C(C)CC(=O)N1CC[C@H](O)C1` (some centres not stated), the cytotoxicity at 10 µM is -55.7%.
Regarding `CS(=O)(=O)N1CCO[C@@H]2CN(C(=O)C3CCOC3)CC[C@@H]2C1` (some centres not stated), the cytotoxicity at 10 µM was -108%.
With `O=C1NCCO[C@H]2CN(C(=O)c3cccs3)CC[C@@H]12` the figure was -107%.
Turning to `CC(C)(CO)Nc1cc(-c2ccncc2)ncn1`, the cytotoxicity at 10 µM is -0.89%.
Then `CCN(C)C[C@@H]1CN(C(=O)c2cc(-c3ccc(F)cc3)n[nH]2)C[C@@H]1CO`, with -26.4%; and `Cc1ccccc1CN1CCC(CNc2ncnc3c2CCNCC3)C1` (configuration not stated), with -7.13%; and `CNc1ccnc(NCCSc2nccn2C)n1`, with -42.6%.
For `CNC(=O)[C@@H]1C[C@@H](n2cc(-c3ccc(Cl)cc3)nn2)CN1`, the cytotoxicity at 10 µM is -3.95%.
`Clc1ccccc1C1(c2ccnc(C3CC3)n2)CCNCC1`: the cytotoxicity at 10 µM was 7.89%.
Then `Cc1nc(CCN(C)C(=O)CN2C(=O)OC[C@@H]2c2ccccc2)no1`, with -42.2%; and `CC(=O)N1CCN(Cc2c(C)ccc3ccccc23)CC(O)C1` (configuration not stated), with 11.8%.
Then `COCCN(Cc1cccnc1)c1nc(C)nc2oc(C)nc12`, with -44.1%; and `CC(C)Cc1cc(CNC(=O)c2cccc3c2NCCC3)no1`, with -50.7%.
Consider `CC(C)c1cc(NCC2(CO)CCCC2)ncn1`, for which the cytotoxicity at 10 µM turned out to be 11.9%.
As for `COc1ccc(OCc2cc(C(=O)N3C[C@@H](C)O[C@@H](C)C3)n[nH]2)c(Cl)c1`, the cytotoxicity at 10 µM was -4.28%.
Then `CCn1c(CC2CCN(C(=O)c3ccnn3C)CC2)n[nH]c1=O`, with -51.1%.
Then `O=C(CN1CCCCC1=O)N1CCC2(CC1)[C@H](O)C[C@@H]2O`, with -1.74%; and `COCCN1CCC(c2nc3c([nH]2)CCCNC3=O)CC1`, with 0.583%.
Then `CN(Cc1cccnc1)C[C@H]1CC[C@@H](Cc2ccc3c(cnn3C)c2)O1`, with 5.15%; and `CCc1nnc(N2C[C@@H](NC(C)=O)[C@H](c3ccc(C)o3)C2)s1`, with -54.5%; and `COCCn1ccnc1CN(Cc1ccccn1)CC(C)C`, with 4.96%.
On to `Cc1cc(NC(=O)CCn2cncn2)no1`, for which the cytotoxicity at 10 µM stood at 2.89%.
Then `Cc1cccc(C)c1OC1CN(Cc2cnn(C)c2)C1`, with 7.97%.
With `CN1CCCN(C[C@H]2C[C@H](CO)CN(Cc3cccnc3N)C2)CC1` the figure was -10.7%; with `Cc1ccc(CN2CCN(Cc3ccc(N(C)C)nc3)CC2=O)cc1C`, -2.43%; with `Cc1cccnc1CN(C)CC1(O)CCCN(CC2CCCCC2)C1=O` (configuration not stated), -4.09%.
With `CC(C)c1cc(COCCC(=O)O)no1`, the cytotoxicity at 10 µM was -6.5%.
Then `CCC1CCCCN1Cc1ncc(C(C)(C)C)o1` (configuration not stated), with -3.48%.
As to `Cc1nnc2n1CCN(C(=O)c1cc(C)n(-c3ccccc3)c1C)C2`, the cytotoxicity at 10 µM is -4.94%.
As to `Cc1ccc(C(=O)N2CCCCC2CNC(N)=O)cc1F` (configuration not stated), the cytotoxicity at 10 µM is -6.56%.
Then `COCCCN(C)C1CCCN(Cc2noc(C3CC3)n2)C1` (configuration not stated), with -15.4%; and `CCN1CCN(C(=O)c2ccc(=O)n(C)c2)c2ccccc21`, with -1.64%.
Then `CN(CC1COc2ccccc2O1)C(=O)CCn1cncn1` (configuration not stated), with -7.36%.
Regarding `CCOc1ccccc1OC1CCN(C(=O)c2cnns2)CC1`, the cytotoxicity at 10 µM is -3.14%.
With `COc1ccc(COCC(O)CN2CCC(c3ccn[nH]3)CC2)cc1` (configuration not stated) the figure was -0.975%; with `CCOc1ncccc1NC(=O)NCC(O)c1ccc(OC)cc1` (configuration not stated), -16.6%.
With `CN(Cc1ccc2c(c1)OCO2)C(=O)Cn1cccnc1=O` the figure was -3.96%.
Consider `NC(=O)C1CCN(C(=O)NCc2ccccc2-n2cccn2)CC1`, for which the cytotoxicity at 10 µM was -11.1%.
`Cc1nnc2n1CCN(CCOc1cccc(C#N)c1)C2`: the cytotoxicity at 10 µM is -7.88%.
With `Cc1cccc(C(=O)N2CCC(c3n[nH]c(C4CC4)n3)CC2)c1` the figure was -15.3%; with `CCn1cnnc1CNC(=O)c1ccc(Cl)cc1I`, -6.31%; with `CCOc1cc(/C=C/c2ncc(C(=O)O)s2)cc(Br)c1OC`, 7.59%.
In the case of `CCOc1cccc(C(=O)N2CCN(c3nccc(OC)n3)CC2)c1`, the cytotoxicity at 10 µM came out at 5.41%.
In the case of `Cc1nn(C)c(C)c1CC(=O)N1CCCC(n2ccnc2)C1` (configuration not stated), the cytotoxicity at 10 µM is -11.5%.
For the compound `COc1cccc(CCNC(=O)CN2CCN(C)CC2C)c1` (configuration not stated), the cytotoxicity at 10 µM was -16.7%.
On to `CCc1ccc(O)c(C(=O)NC2CCN(S(=O)(=O)CC)CC2)c1`, for which the cytotoxicity at 10 µM came to 7.37%.
For `CCn1nc2c(cc1=O)CN(Cc1nc(-c3ccccn3)no1)CC2`, the cytotoxicity at 10 µM was -5.13%.
With `Cc1cc(C)n(CC(=O)N2CCC(NS(=O)(=O)c3ccccc3)CC2)n1`, the cytotoxicity at 10 µM worked out at 4.59%.
With `Cn1cnnc1C1CCN(C(=O)CCCOc2ccccc2F)CC1`, the cytotoxicity at 10 µM was -6.26%.
Then `COCc1cccc(CNCc2c(C)nn(C)c2N(C)C)c1`, with 1.08%; and `Cc1ccc(C(=O)CN(C2=NCCCCC2)c2ccccc2)cc1`, with 17.7%; and `CCn1ncc2c1C(COC)N(C(=O)c1ccsc1)CC2` (configuration not stated), with -101%.
With `COc1ccc(CN2CCC3(CC2)CCN(c2cnn(C)c2)C3=O)cc1` the figure was -85.6%.
With `c1cc(COC[C@]23COC[C@H]2CN(Cc2ccncc2)C3)ccn1` the figure was -63.5%; with `O=S(=O)(C1CC1)N1C[C@H]2CCC[C@@]2(COCc2ccccn2)C1`, 10.6%; with `O=C(Cc1cccs1)N1C[C@@H]2COC[C@]2(COCc2cccnc2)C1`, -2.8%.
As for `O=C(c1ccc(F)cc1)N1C[C@@H]2CCN(c3cccnc3)C[C@@H]2C1`, the cytotoxicity at 10 µM is -78.4%.
With `O=C1N(c2cccnc2)CCC12CCCN(Cc1ccco1)C2` (configuration not stated) the figure was -5.79%; with `Fc1ccc(CN2C[C@@H](OCc3ccccn3)[C@H]3COC[C@H]32)cc1`, -98.9%.
As for `Cc1ccc(C(=O)N2CCc3c(CN4CCCC4)nn(C)c3C2)cc1C`, the cytotoxicity at 10 µM is -4.86%.
With `Cc1cccc(COC2COC3(CCN(S(C)(=O)=O)CC3)C2)n1` (configuration not stated) the figure was 8.98%.
Then `Cn1nc(Cn2cccn2)c2c1CN(C1CCOCC1)C2`, with 10.1%; and `O=C(N1CCOCC1)N1C2CCC(O)(CC2)C1CN1CCOCC1` (configuration not stated), with -1.94%.
